Here are results for three compounds from ChEMBL document CHEMBL1129944, “[[(Arylpiperazinyl)alkyl]thio]thieno[2,3-d]pyrimidinone derivatives as high-affinity, selective 5-HT1A receptor ligands” (J Med Chem, 1997).

Some results are limits rather than exact numbers.

Experiment [1] addresses 5-hydroxytryptamine receptor 1B (Rattus norvegicus, UniProt P28564). Kind of experiment: In vitro inhibitory concentration against radioligand [3H]5-HT binding to 5-hydroxytryptamine 1B receptor in rat striatal membrane. The class given is cell membranes, Striatum. The procedure, abridged: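 Striatum came from decapitated male rats (~150 g). Membranes were washed in 50 mM Tris-HCl pH 7.4 with a 10 min preincubation at 37 °C. Incubation buffer had 4 mM CaCl2, 0.1% ascorbic acid and 10 μM pargyline. [3H]5-HT 2 nM final, 30 min at 25 °C; nonspecific binding with 5-HT 10 μM. Bound ligand collected by filtration and scintillation-counted; IC50 by curve fitting.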

Experiment [2] addresses T1, 5-hydroxytryptamine receptor 1A (Rattus norvegicus, UniProt P19327).
T1 sequence (P19327 whole entry): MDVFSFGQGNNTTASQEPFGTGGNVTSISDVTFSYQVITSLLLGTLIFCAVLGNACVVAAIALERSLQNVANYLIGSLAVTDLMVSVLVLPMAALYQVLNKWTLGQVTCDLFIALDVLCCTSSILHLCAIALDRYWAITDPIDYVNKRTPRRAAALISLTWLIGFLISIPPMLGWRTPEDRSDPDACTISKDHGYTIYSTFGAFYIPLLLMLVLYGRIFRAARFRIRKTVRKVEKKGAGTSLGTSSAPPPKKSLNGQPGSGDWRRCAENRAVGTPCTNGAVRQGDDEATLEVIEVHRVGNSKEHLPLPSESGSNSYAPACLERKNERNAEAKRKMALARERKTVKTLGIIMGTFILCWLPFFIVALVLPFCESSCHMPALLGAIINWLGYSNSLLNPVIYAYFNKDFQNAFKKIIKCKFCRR
Kind of experiment: In vitro inhibitory concentration against radioligand [3H]8-OH-DPAT binding to 5-hydroxytryptamine 1A receptor in rat hippocampal membrane. Type of experiment: cell membranes, Hippocampus. In outline: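 Rat hippocampal membranes (male SD rats, ~150 g) were washed in 50 mM Tris-HCl pH 7.4, including 10 min at 37 °C. Incubation buffer contained 4 mM CaCl2 and 10 μM pargyline. Filtered onto GF/B and counted; 50% inhibitory concentration from fitted curves.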

Experiment [3] deals with D(1A) dopamine receptor (Rattus norvegicus, UniProt P18901). The experiment can be described thus: In vitro inhibitory concentration against radioligand [3H]SCH-23390 binding to Dopamine receptor D1 in rat striatal membrane. The class given is cell membranes, Striatum. In outline: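 Rat striatal membranes were incubated in 50 mM Tris-HCl pH 7.1 containing 10 μM pargyline, 120 mM NaCl, 5 mM KCl, 2 mM CaCl2, 1 mM MgCl2 and 0.1% ascorbic acid. [3H]SCH23390 0.4 nM final, 15 min at 37 °C; nonspecific binding with (-)-cis-flupentixol 10 μM. Filtered and counted; IC50 by curve analysis.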

In experiment [4] the target is 5-hydroxytryptamine receptor 2A (Rattus norvegicus, UniProt P14842). The experiment can be described thus: In vitro inhibitory concentration against radioligand [3H]ketanserin binding to 5-hydroxytryptamine 2A receptor in rat cortical membrane. Type of experiment: cell membranes. In outline: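 Cortex from male rats (~150 g) was washed in Tris-HCl pH 7.4 and incubated in 50 mM Tris-HCl pH 7.7. [3H]ketanserin 0.7 nM final, 15 min at 37 °C; nonspecific binding with methysergide. Filtration and scintillation counting; concentration inhibiting binding by 50% derived from dose-inhibition curves.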
Chain of 5-hydroxytryptamine receptor 2A (P14842 whole entry): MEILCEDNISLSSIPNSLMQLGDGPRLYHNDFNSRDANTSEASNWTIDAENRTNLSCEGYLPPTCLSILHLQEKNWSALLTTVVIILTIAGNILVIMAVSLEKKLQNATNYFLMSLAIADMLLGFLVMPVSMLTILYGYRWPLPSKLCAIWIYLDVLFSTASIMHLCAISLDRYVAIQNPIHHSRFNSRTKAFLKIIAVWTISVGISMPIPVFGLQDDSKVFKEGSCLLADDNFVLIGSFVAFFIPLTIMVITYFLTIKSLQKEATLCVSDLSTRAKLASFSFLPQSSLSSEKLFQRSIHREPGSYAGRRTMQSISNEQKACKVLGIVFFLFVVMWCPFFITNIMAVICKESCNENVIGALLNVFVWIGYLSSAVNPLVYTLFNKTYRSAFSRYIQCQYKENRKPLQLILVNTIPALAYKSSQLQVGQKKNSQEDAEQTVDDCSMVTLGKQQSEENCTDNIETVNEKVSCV

Experiment [5] has as its target Serotonin 1a (5-HT1a) receptor/Adrenergic receptor alpha-1 (Rattus norvegicus) (UniProt P15823+P23944+P43140+P19327). Kind of experiment: Selectivity for alpha-1-adrenergic receptor to that of 5-HT1A receptor. The class given is protein assay. In outline:
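Ratio of IC50 at α1-adrenoceptors ([3H]prazosin, rat cortex) to IC50 at 5-HT1A receptors ([3H]-8-OH-DPAT, rat hippocampus). Each IC50 came from radioligand displacement curves.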

Experiment [6] concerns the target 5-hydroxytryptamine receptor 1B (Rattus norvegicus) (UniProt P28564). The experiment can be described thus: Compound at 10E-5 M was tested in vitro for the inhibition of radioligand [3H]5-HT binding to 5-hydroxytryptamine 1B receptor in rat striatal membrane. The settings on record: Striatum. The class given is cell membranes.

Chain of 5-hydroxytryptamine receptor 1B (P28564 whole entry): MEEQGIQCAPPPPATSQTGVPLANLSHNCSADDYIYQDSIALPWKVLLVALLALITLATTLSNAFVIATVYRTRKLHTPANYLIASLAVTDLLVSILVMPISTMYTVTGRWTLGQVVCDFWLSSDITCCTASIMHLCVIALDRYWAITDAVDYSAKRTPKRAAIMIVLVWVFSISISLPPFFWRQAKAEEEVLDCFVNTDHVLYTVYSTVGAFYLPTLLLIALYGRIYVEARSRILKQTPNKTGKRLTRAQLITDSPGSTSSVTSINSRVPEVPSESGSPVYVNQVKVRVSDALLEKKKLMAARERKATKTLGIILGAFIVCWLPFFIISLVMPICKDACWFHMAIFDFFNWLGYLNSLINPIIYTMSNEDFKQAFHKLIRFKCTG
Chain of 5-hydroxytryptamine receptor 1B (Rattus norvegicus) (P28564 whole entry): as above

Regarding `COc1ccccc1C1CCN(CCCSc2nc3sc(C)c(C)c3c(=O)n2N)CC1`, the IC50 (commonly the point on the concentration scale where inhibition reaches its midpoint) in experiment [1] turned out to be 1400 nM; in experiment [2], 0.8 nM; in experiment [3] it was 800 nM; in experiment [4], 300 nM.

Take `Cc1sc2nc(SCCCN3CCN(c4ncccn4)CC3)n(N)c(=O)c2c1C`: the IC50 in experiment [2] stood at 6.8 nM; in experiment [3] it was 600 nM; in experiment [4] it was 1000 nM. The compound further yielded a Selectivity in experiment [5] of 74. The inhibition (in general, the share of the control response that was lost under treatment) in experiment [6] is less than 50%.

For `COc1ccccc1N1CCN(CCCSc2nc3sc(C)c(C)c3c(=O)n2N)CC1`, the IC50 was 700 nM in experiment [1], 0.3 nM in experiment [2], 400 nM in experiment [3] and 300 nM in experiment [4].
